From ChEMBL document CHEMBL1165882, “Synthesis and modulation properties of imidazo[4,5-b]pyridin-7-one and indazole-4,7-dione derivatives towards the Cryptosporidium parvum CpABC3 transporter” (Eur J Med Chem, 2010)

Assays:
Cryptosporidium parvum = assay: Binding affinity to Cryptosporidium parvum recombinant H6-NBD1 of ABC3 transporter expressed in Escherichia coli BL21(DE3) assessed as intrinsic fluorescence quenching at 100 uM relative to control
Procedure, shortened: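 His6-tagged NBD1 purified on Ni-NTA, dialyzed against 50 mM Tris pH 7.3/100 mM KCl/0.02% HECAMEG/20% glycerol. Protein 0.25–0.5 μM in 50 mM Tris pH 7.3, 100 mM KCl, 0.02% HECAMEG; compounds 100 μM from DMSO stocks (≤2.5% DMSO), 30 min at 20 ± 2 °C. Excitation 295 nm, emission 328 nm; % of dialysis-buffer/solvent control; triplicates, 3 separate experiments.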

[1] = Inhibition of Cryptosporidium parvum recombinant H6-NBD1 of ABC3 transporter ATPase activity expressed in Escherichia coli BL21(DE3) after 10 mins
Procedure, shortened: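 Purified His6-NBD1 (2.5 μM final) incubated 10 min at 37 °C in 50 mM Tris pH 7.3, 100 mM KCl, 4 mM MgCl2, 0.02% HECAMEG with serially diluted compounds at various ATP concentrations. Reaction products quantified in triplicate by reverse-phase HPLC, detection at 254 nm; inhibition type and Ki by non-linear regression.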

SMILES	Activity (Cryptosporidium parvum) [%]	Ki ([1]; read-out: Ki) [µM]	Ki [1]
O=C1C=CC(=O)c2c1cnn2Cc1ccccc1	22.9		
Nc1ncnc2c1ncn2[C@@H]1O[C@H](COP(=O)(O)OP(=O)(O)OP(=O)(O)O)[C@H]2OC3(O[C@H]21)C([N+](=O)[O-])=CC(=[N+]([O-])[O-])C=C3[N+](=O)[O-] (some centres undefined) [TNP-ATP]	33.1	36.6	
Cc1nc(Cn2ncc3c2C(=O)C=CC3=O)cs1	21.6	116	
CCOC(=O)CCCn1ccc(=O)c2c1ncn2Cc1ccccc1	80.1		
CC(C)(C)OC(=O)NCCCCCCn1ccc(=O)c2c1ncn2Cc1ccccc1	60.8		Not Active
CCOC(=O)Cn1ccc(=O)c2c1ncn2Cc1ccccc1	85.5		
CC(C)(C)OC(=O)NCCCn1ccc(=O)c2c1ncn2Cc1ccccc1	96.1	539	
CC(=O)[C@H]1CC[C@H]2[C@@H]3CCC4=CC(=O)CC[C@]4(C)[C@H]3CC[C@]12C	71.7		
CCOC(=O)C(C)n1ccc(=O)c2c1ncn2Cc1ccccc1 (racemic)	69.3	232	
